{"source": "paper PMC2115016", "about": "(The Journal of Cell Biology, 1988)", "key": {"[1]": {"tested_on": "B16-F10 murine melanoma cells", "settings": "melanoma cell system; cited from earlier work"}, "[2]": {"tested_on": "chick embryo dorsal root ganglia (DRG)", "format": "cell-based", "settings": "for Inhibition of neurite outgrowth on fibronectin by CS peptide: Table IV, 1 mg/ml peptide, BSA background subtracted"}, "chick embryo fibroblasts": {"tested_on": "chick embryo fibroblasts", "experiment": "Adhesion and spreading of chick embryo fibroblasts on coated substrates", "format": "cell-based", "settings": "control experiment"}, "[3]": {"tested_on": "chick embryo dorsal root ganglia (DRG)", "experiment": "Neurite outgrowth of explanted ganglia on substrate-adsorbed ligands", "format": "cell-based", "method_in_brief": "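Ligands in Dulbecco's PBS were adsorbed to wells (60 min, RT), then blocked with 10 mg/ml heat-denatured BSA (30 min, RT). For co-coating, the fragment went on first, then the CS-IgG conjugate, 60 min each. Lumbosacral DRG from 10-12-d chick embryos were cultured overnight at 37°C in Ham's F12 with 2 mM glutamine, antibiotics and 20 ng/ml 7S-NGF. After glutaraldehyde fixation, radius was read at four 90° positions with a calibrated eyepiece, 6-10 ganglia per point.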"}}, "data": [{"substance": "DELPQLVTLPHPNLHGPEILDVPST [CS1]", "values": [{"measurement": "Activity relative to fibronectin on a molar basis, fold less active", "setting": "[1]", "result": 2.5, "unit": "fold"}, {"measurement": "Inhibition of neurite outgrowth on fibronectin by CS peptide", "setting": "[2]; 20 μg/ml fibronectin", "result": 32, "unit": "%"}, {"measurement": "Inhibition of fibronectin-mediated neurite extension", "setting": "[2]; five independent experiments", "result": "25-30%"}]}, {"substance": "FRRTTPPTTATPIRHRPRPYPPNVGEE [CS4]", "values": [{"measurement": "Further inhibition when coincubated with mAb 333 (300 μg/ml)", "setting": "[2]; Fig. 6, 20 μg/ml fibronectin, CS4 1 mg/ml, compared with mAb 333 alone", "result": "no further inhibitory activity"}]}, {"substance": "Fibronectin", "values": [{"measurement": "Adhesion / spreading of chick embryo fibroblasts on substrate", "setting": "chick embryo fibroblasts", "result": "adhere equally well"}, {"measurement": "Relative activity", "setting": "[3]; Table I, relative to activity of fibronectin after subtraction of the background due to IgG", "result": 100, "unit": "%"}]}, {"substance": "LPGTSGQQPSVGQQMIFEEHGFRR [CS3]", "values": [{"measurement": "Inhibition of neurite outgrowth on fibronectin by CS peptide", "setting": "[2]; 20 μg/ml fibronectin", "result": 11, "unit": "%"}]}, {"substance": "Nerve growth factor [reference compound]", "values": [{"measurement": "Effect on fibronectin-mediated neurite extension", "setting": "[3]; control experiment, medium supplement 20 ng/ml", "result": "no detectable effect"}]}]}
